# In ChEMBL document CHEMBL3272224, “Synthesis and hypotensive activity of N-alkyl-N"-cyano-N'-pyridylguanidines” (J Med Chem, 1978):
# Calls of active or inactive are those of the source. The rule behind the calls is not given here.
# Experiments:
# [1] = tested on: Rattus norvegicus; test: Hypotensive activity in spontaneously hypertensive Wistar-Okamoto rat assessed as time required for persistence of hypotensive effect at 10 mg/kg, po; assay type: functional
# In short: (§1)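 SHR (Wistar-Okamoto), five per dose, were given an oral dose in 0.5% carboxymethylcellulose. Indirect cuff pressure in restrained conscious rats was read before dosing and at 2, 4, 6, 8, 12 and 24 h. Duration (h) was scored while pressure remained 15 mmHg or more below the initial reading.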
# [2] = tested on: Canis familiaris; test: Hypotensive activity in conscious renal hypertensive dog assessed as time required for persistence of hypotensive effect at 5 mg/kg, po measured for 8 hrs; assay type: functional, Canis lupus familiaris
# In short: (§2)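 Conscious renal hypertensive dogs received single oral doses in soft gelatin capsules, three per dose. Indirect standing blood pressure was read before dosing and hourly to 8 h. Duration (h) was the time the pressure stayed 15 mmHg or more below the initial value, which was taken as persistence of the hypotensive effect.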
# [3] = tested on: Rattus norvegicus; test: Hypotensive activity in spontaneously hypertensive Wistar-Okamoto rat assessed as maximum change in mean blood pressure at 10 mg/kg, po relative to control; assay type: functional
# In short: (§3)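 Spontaneously hypertensive Wistar-Okamoto rats, five per dose, received compound orally, dissolved or suspended in 0.5% carboxymethylcellulose. Blood pressure was measured indirectly by tail cuff in restrained conscious rats before dosing and at 2, 4, 6, 8, 12 and 24 h. Maximum change was measured after a single administration and given as mean ± error.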
# [4] = tested on: Canis familiaris; test: Hypotensive activity in conscious renal hypertensive dog assessed as maximum change in mean blood pressure at 10 mg/kg, po measured for 8 hrs relative to control; assay type: functional, Canis lupus familiaris
# In short: (§4)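 Renal hypertensive dogs, conscious, dosed orally in soft gelatin capsules, three dogs per dose. Mean blood pressure was taken indirectly with an Arteriosonde, standing animals in a semi-insonorized room, just before dosing and then hourly for 8 h. Maximum change was measured after a single administration and given as mean ± error.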
# [5] = tested on: Canis familiaris; test: Hypotensive activity in conscious renal hypertensive dog assessed as maximum change in mean blood pressure at 2.5 mg/kg, po measured for 8 hrs relative to control; assay type: functional, Canis lupus familiaris; in short: as §4
# [6] = tested on: Rattus norvegicus; test: Hypotensive activity in spontaneously hypertensive Wistar-Okamoto rat assessed as time required for persistence of hypotensive effect at 2.5 mg/kg, po; assay type: functional; in short: as §1
# [7] = tested on: Canis familiaris; test: Hypotensive activity in conscious renal hypertensive dog assessed as time required for persistence of hypotensive effect at 10 mg/kg, po measured for 8 hrs; assay type: functional, Canis lupus familiaris; in short: as §2
# [8] = tested on: Canis familiaris; test: Hypotensive activity in conscious renal hypertensive dog assessed as maximum change in mean blood pressure at 5 mg/kg, po measured for 8 hrs relative to control; assay type: functional, Canis lupus familiaris; in short: as §4
# [9] = Toxicity in po dosed Sprague-Dawley rat assessed as mortality after 7 days; assay type: organism-based; settings: in vivo
# [10] = tested on: Rattus norvegicus; test: Hypotensive activity in spontaneously hypertensive Wistar-Okamoto rat assessed as maximum change in mean blood pressure at 5 mg/kg, po relative to control; assay type: functional; in short: as §3
# [11] = tested on: Rattus norvegicus; test: Hypotensive activity in spontaneously hypertensive Wistar-Okamoto rat assessed as time required for persistence of hypotensive effect at 5 mg/kg, po; assay type: functional; in short: as §1
# [12] = tested on: Rattus norvegicus; test: Hypotensive activity in spontaneously hypertensive Wistar-Okamoto rat assessed as maximum change in mean blood pressure at 2.5 mg/kg, po relative to control; assay type: functional; in short: as §3
# [13] = tested on: Canis familiaris; test: Hypotensive activity in conscious renal hypertensive dog assessed as time required for persistence of hypotensive effect at 2.5 mg/kg, po measured for 8 hrs; assay type: functional, Canis lupus familiaris; in short: as §2
# [14] = tested on: Canis familiaris; test: Hypotensive activity in conscious renal hypertensive dog assessed as maximum change in mean blood pressure at 0.5 mg/kg, po measured for 8 hrs relative to control; assay type: functional, Canis lupus familiaris; in short: as §4
# [15] = tested on: Rattus norvegicus; test: Toxicity in rat assessed as change in cardiac noradrenaline level at 1 mg/kg for 5 days; assay type: organism-based, Heart; parameters: dose 1 mg/kg; settings: in vivo, 120 h
# In short: (§5)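 Rats were given single or repeated (5 days) administration, and cardiac noradrenaline levels were measured.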
# [16] = tested on: Rattus norvegicus; test: Hypotensive activity in spontaneously hypertensive Wistar-Okamoto rat assessed as maximum change in mean blood pressure at 0.5 mg/kg, po relative to control; assay type: functional; in short: as §3
# [17] = species: Rattus norvegicus; test: Toxicity in rat assessed as effect on contraction of nictitating membranes by preganglionic stimulation; assay type: organism-based, Nictitating membrane; settings: in vivo
# [18] = tested on: Rattus norvegicus; test: Hypotensive activity in po dosed spontaneously hypertensive Wistar-Okamoto rat assessed as dose required to cause 30 mmHg fall of blood pressure administered for 5 days; assay type: functional; settings: 120 h, read-out: MED
# [19] = species: Felis catus; test: Hypotensive activity in decerebrated cat; assay type: functional, organism-based
# [20] = tested on: Rattus norvegicus; test: Toxicity in rat assessed as change in cardiac noradrenaline level at 1 mg/kg; assay type: organism-based, Heart; parameters: dose 1 mg/kg; settings: in vivo; in short: as §5
# [21] = tested on: Rattus norvegicus; test: Hypotensive activity in spontaneously hypertensive Wistar-Okamoto rat assessed as time required for persistence of hypotensive effect at 1 mg/kg, po; assay type: functional; in short: as §1
# [22] = tested on: Canis familiaris; test: Hypotensive activity in conscious renal hypertensive dog assessed as time required for persistence of hypotensive effect at 0.5 mg/kg, po measured for 8 hrs; assay type: functional, Canis lupus familiaris; in short: as §2
# [23] = tested on: Canis familiaris; test: Hypotensive activity in conscious renal hypertensive dog assessed as time required for persistence of hypotensive effect at 1 mg/kg, po measured for 8 hrs; assay type: functional, Canis lupus familiaris; in short: as §2
# [24] = tested on: Canis familiaris; test: Hypotensive activity in conscious renal hypertensive dog assessed as time required for persistence of hypotensive effect at 0.25 mg/kg, po measured for 8 hrs; assay type: functional, Canis lupus familiaris; in short: as §2
# [25] = tested on: Rattus norvegicus; test: Hypotensive activity in spontaneously hypertensive Wistar-Okamoto rat assessed as maximum change in mean blood pressure at 1 mg/kg, po relative to control; assay type: functional; in short: as §3
# [26] = tested on: Canis familiaris; test: Hypotensive activity in conscious renal hypertensive dog assessed as maximum change in mean blood pressure at 0.25 mg/kg, po measured for 8 hrs relative to control; assay type: functional, Canis lupus familiaris; in short: as §4
# [27] = tested on: Rattus norvegicus; test: Hypotensive activity in spontaneously hypertensive Wistar-Okamoto rat assessed as time required for persistence of hypotensive effect at 0.5 mg/kg, po; assay type: functional; in short: as §1
# [28] = tested on: Canis familiaris; test: Hypotensive activity in conscious renal hypertensive dog assessed as maximum change in mean blood pressure at 1 mg/kg, po measured for 8 hrs relative to control; assay type: functional, Canis lupus familiaris; in short: as §4
# [29] = tested on: Rattus norvegicus; test: Toxicity in rat assessed as change in cardiac noradrenaline level at 0.1 mg/kg; assay type: organism-based, Heart; parameters: dose 0.1 mg/kg; settings: in vivo; in short: as §5
# [30] = Toxicity in po dosed mouse assessed as mortality after 7 days; settings: in vivo
# [31] = tested on: Rattus norvegicus; test: Toxicity in rat assessed as change in cardiac noradrenaline level at 0.1 mg/kg for 5 days; assay type: organism-based, Heart; parameters: dose 0.1 mg/kg; settings: in vivo, 120 h; in short: as §5
smiles,measurement,setting,value
CCC(C)(C)/N=C(/S)Nc1cccnc1,Time,[1],>4 h
same,Time,[2],2 h
same,Activity,[3],-69 mmHg
same,Activity,[4],-43 mmHg
same,Activity,[5],-14 mmHg
same,Time,[6],2 h
same,Time,[7],4 h
same,Activity,[8],-28 mmHg
same,LD50 at 168 h,[9],460 mg/kg
same,Activity,[10],-47 mmHg
same,Time,[11],2 h
same,Activity,[12],-35 mmHg
same,Time,[13],2 h
CC(N/C(=N\C#N)Nc1ccncc1)C(C)(C)C (stereo not given) [PINACIDIL ANHYDROUS],Activity,[14],-43 mmHg
same,Activity,[15],Non-toxic
same,Activity,[16],-34 mmHg
same,Time,[6],>12 h
same,Activity,[17],Non-toxic
same,minimal effective dose,[18],0.5 mg/kg
same,Activity,[19],Active
same,Activity,[20],Non-toxic
same,Time,[21],>12 h
same,Time,[22],6 h
same,Time,[23],>8 h
same,Time,[24],4 h
same,Activity,[12],-79 mmHg
same,Activity,[25],-68 mmHg
same,Activity,[26],-26 mmHg
same,Time,[27],8 h
same,Activity,[28],-67 mmHg
CCC(C)(C)NC(=NC#N)Nc1cccnc1,Activity,[29],Non-toxic
same,Activity,[17],Non-toxic
same,LD50 at 168 h,[9],14 mg/kg
same,LD50 at 168 h,[30],> 1000 mg/kg
same,Activity,[31],Non-toxic
